In the library only some 3% were active in any assay of this set; here they are far more common.
HTR1A agonist – agonists of human 5-HT1a serotonin receptor; CHO 5-HT1a Ga15 NFAT-bla reporter, FRET ratio; 0% basal, 100% maximal reference agonist; activation, % at 10 µM; AID 567; 65,000 tested, 0.56% active;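 active = activation above the screen-wide mean activation plus 3 SD, cut at about 19% in these data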;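 note: 0% = DMSO wells and 100% = 5-CT at EC100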
5HT1E antag – 5-HT1E (human) receptor antagonism | P28566 | CHO 5-HT1E Ga15 NFAT-bla reporter, FRET, antagonist | inhibition, % at 6 µM | 65,000 tested, 0.99% active;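 active = inhibition above a set limit, the mean inhibition across every tested compound plus 3 SD, cut at about 29% in these data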;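 note: signal is the 460 over 535 nm emission ratio of beta-lactamase substrate; 0% = agonist plus DMSO wells and 100% = wells without agonist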
S1P1 ag pot – S1P1 (human) agonism or agonism potentiation; P21453; S1P1 CRE-bla cells, forskolin, beta-lactamase FRET, potentiator mode; S1P1 agonist co-added at EC20, 2 nM; 100% = saturating reference agonist, 0% = basal; activation, % at 9.5 µM; 56,000 tested, 0.57% active;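 active = activation above a cutoff set at the mean activation of all tested compounds plus 3 SD, cut at about 54% in these data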;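 note: forskolin at 4 µM as EC80 and the EC20 agonist is SEW2871; 100% = SEW2871 at its EC100 plus forskolin at EC80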
Target sequence (P21453 whole entry, looked up): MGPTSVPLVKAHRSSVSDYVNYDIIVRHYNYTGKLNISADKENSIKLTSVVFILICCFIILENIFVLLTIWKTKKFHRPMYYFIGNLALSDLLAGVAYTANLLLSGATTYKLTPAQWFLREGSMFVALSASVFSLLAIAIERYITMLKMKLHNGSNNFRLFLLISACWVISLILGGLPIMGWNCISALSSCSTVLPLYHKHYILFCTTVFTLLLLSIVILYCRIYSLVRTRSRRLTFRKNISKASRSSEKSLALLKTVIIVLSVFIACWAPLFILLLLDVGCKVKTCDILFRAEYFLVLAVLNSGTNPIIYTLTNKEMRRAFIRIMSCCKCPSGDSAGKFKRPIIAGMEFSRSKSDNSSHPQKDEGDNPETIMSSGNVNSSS
HTR1E agonist – 5-HT1E (human) receptor agonism. CHO 5-HT1E Ga15 NFAT-bla reporter, FRET; 0% DMSO wells, 100% control agonist wells. activation, % at 6 µM. AID 574. P28566. 65,000 tested, 0.69% active;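 active = activation above a set limit, the screen-wide mean activation plus 3 SD, cut at about 8.5% in these data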;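 note: 100% = positive control agonist at 1 µM giving full maximal response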
5-HT1A blocker – 5-HT1a (human) receptor antagonism; P08908; CHO 5-HT1a Ga15 NFAT-bla reporter, antagonist mode; inhibition, % at 10 µM; 62,000 tested, 0.68% active;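 active = inhibition above the mean of all tested compounds plus 3 SD, cut at about 43% in these data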;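 note: receptor stimulated by 5-CT agonist at 100 nM near EC80; beta-lactamase reporter measured by ratiometric fluorescence of a cleavable substrate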
S1P3 agonist – activates the human S1P3 receptor. 60,000 tested, 0.1% active. S1P3 NFAT-BLA reporter cells, agonism, FRET ratio; relative to 1 µM S1P, basal subtracted. Q99500. activation, % at 4.5 µM;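 active = activation above the screen-wide mean plus 3 SD, cut at about 4.5% in these data, passing the limit was not always enough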
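material = human S1P3 NFAT-BLA reporter CHO cells | schedule = 4 h compound at 37 °C, 2 h substrate at RT | measured by = fluorescent BLA substrate, ex 405 nm, em 460/535 nm ratio | controls = 1 µM S1P reference | replication = primary once, confirmation triplicate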
Numbers without * were called inactive.

CCC(C)(C(=O)NC1CCCC1)N(Cc1ccco1)C(=O)c1ccccn1 (centres undefined) was read as HTR1A agonist -1, 5HT1E antag 2, S1P1 ag pot -1, HTR1E agonist 0, 5-HT1A blocker 32 and S1P3 agonist -1.
For CS(=O)(=O)n1nc(OC(=O)c2cccc3ccccc23)cc1N the results were HTR1A agonist -2, 5HT1E antag -2, S1P1 ag pot 65*, HTR1E agonist -1, 5-HT1A blocker 43* and S1P3 agonist -2.
For O=C(CN1CCC(NC(=O)c2ccccc2)CC1)NCc1ccccc1F the results were HTR1A agonist -2, 5HT1E antag -5, S1P1 ag pot -6, HTR1E agonist 0, 5-HT1A blocker 3 and S1P3 agonist -1.
For Cc1oc(-c2ccc(Cl)cc2)nc1CN1CCCC(C(=O)NCCCN2CCOCC2)C1 (centres undefined) the results were HTR1A agonist -4, 5HT1E antag -3, S1P1 ag pot -11, HTR1E agonist 23*, 5-HT1A blocker 0 and S1P3 agonist -1.
`CCOC(=O)C1=C2N(C)c3ccccc3N2CCC1=O` gave HTR1A agonist -4, 5HT1E antag 16, S1P1 ag pot 6, HTR1E agonist 0, 5-HT1A blocker -12 and S1P3 agonist -1.
Screening CCn1c(SCC(=O)c2cc(C)n(-c3ccc(C(=O)OC)cc3)c2C)nnc1-c1cccnc1 returned HTR1A agonist 2, 5HT1E antag -7, S1P1 ag pot -8, HTR1E agonist 1, 5-HT1A blocker -4 and S1P3 agonist 0.
`Cc1cc(=O)n2nc(N3CCC(C(=O)NCCC4=CCCCC4)CC3)sc2n1` gave HTR1A agonist -2, 5HT1E antag 2, S1P1 ag pot -6, HTR1E agonist 0, 5-HT1A blocker -3 and S1P3 agonist -1.
Screening Cc1c(C(=O)OCC(C)C)[nH]c2c1C(=O)CC(c1ccco1)C2 (centres undefined) returned HTR1A agonist -3, 5HT1E antag 69*, S1P1 ag pot 13, HTR1E agonist 0, 5-HT1A blocker 53* and S1P3 agonist -2.
Cc1cccc(OCCCCc2c(C)n[nH]c2C)c1C was read as HTR1A agonist -3, 5HT1E antag 8, S1P1 ag pot 112*, HTR1E agonist -1, 5-HT1A blocker 12 and S1P3 agonist -2.
For CCn1c(SCc2ccc(C#N)cc2)nnc1-c1ccc(S(=O)(=O)N2CCCCC2)cc1 the results were HTR1A agonist 1, 5HT1E antag 2, S1P1 ag pot 27, HTR1E agonist 1, 5-HT1A blocker -4 and S1P3 agonist -1.
`CC(C)(C)n1nnnc1C(c1ccccc1F)N(Cc1ccco1)CC1CCCO1` (centres undefined) gave HTR1A agonist -1, 5HT1E antag 11, S1P1 ag pot -4, HTR1E agonist 0, 5-HT1A blocker 40 and S1P3 agonist 0.
`COc1ccc(-c2nnc(NC(=O)c3ccc(S(=O)(=O)N4CCCc5ccccc54)cc3)o2)cc1` gave HTR1A agonist -1, 5HT1E antag -2, S1P1 ag pot 10, HTR1E agonist 0, 5-HT1A blocker 62* and S1P3 agonist 0.
`Cc1c(C(=O)OCc2ccccc2)[nH]c2c1C(=O)CC(c1ccco1)C2` (centres undefined) gave HTR1A agonist 1, 5HT1E antag 84*, S1P1 ag pot -1, HTR1E agonist -1, 5-HT1A blocker 58* and S1P3 agonist -1.
Screening COc1ccc(-c2nnc3n2N=C(c2ccccc2)CS3)cc1OC returned HTR1A agonist -2, 5HT1E antag 12, S1P1 ag pot -19, HTR1E agonist 0, 5-HT1A blocker 9 and S1P3 agonist -1.
Cc1ccc(CNC(=O)c2cc3c(=O)n4ccccc4nc3n(CC3CCCO3)c2=N)cc1 (centres undefined) was read as HTR1A agonist 32*, 5HT1E antag -13, S1P1 ag pot -142, HTR1E agonist 4 and S1P3 agonist 11.
